Measurements reported in article PMC3832139 (Cancer chemotherapy and pharmacology, 2013).
Where two headings read alike, the source gives them in different places.

What was measured:
[1] = tested on: MM.1R cells; experiment: MTT cytotoxicity assay; type: cell-based, human
[2] = tested on: MM.1S cells; experiment: Cleaved caspase-3 immunocytochemistry; type: cell-based, human; details: for cells positive for cleaved caspase-3: one hour, non-treated 5.9%
[3] = tested on: MM.1R cells; experiment: Cleaved caspase-3 immunocytochemistry; type: cell-based, human
[4] = tested on: MM.1R xenografts; type: in vivo, mouse
[5] = tested on: MM.1R xenografts; experiment: Immunohistochemistry of MM.1R tumors; type: in vivo, mouse; details: 50 mg/kg s.c. 3 times weekly
Procedure, shortened: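 Mice bearing s.c. MM.1R flank xenografts (randomized at 100–125 mm³) got test compound 50 mg/kg s.c. or acidified sterile water vehicle, 3 times weekly for 3 weeks. Frozen 4 μm tumor sections were stained with rat anti-mouse CD31; paraffin 5 μm sections were stained overnight with anti-PCNA (PC10). HRP streptavidin-biotin, hematoxylin counterstain, mouse IgG negative control. PCNA labeling index: % positive nuclei over 500 cells, ten 40x fields; SD, n=8.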

[6] = tested on: MM.1S and MM.1R cells; experiment: Western blot of signaling pathways; type: cell-based, human; details: for phospho-p70 S6 kinase: MM.1R cells, data not shown; for phosphorylation of AKT, MDM2, and ERK: MM.1S and MM.1R cells, 10 μM
[7] = tested on: HIF-1α in MM.1R cells; experiment: Hypoxic HIF-1α stabilization, Western blot; type: cell-based, human; details: 1% oxygen, 4 hours
[8] = tested on: HIF-1α in RPMI 8226 cells; experiment: Hypoxic HIF-1α stabilization, Western blot; type: cell-based, human; details: RPMI 8226, 1% oxygen, 4 hours, 20 and 40 μM
[9] = human, in vivo
[10] = relapsed or refractory MM patients, Phase I
[11] = tested on: MM.1S cells; experiment: MTT cytotoxicity assay; details: read-out: IC50 (cytotoxicity, MTT)
[12] = tested on: RPMI 8226 cells; experiment: MTT cytotoxicity assay; type: cell-based; details: Homo sapiens, RPMI-8226, 48 h, read-out: IC50 (cytotoxicity, MTT)
[13] = tested on: phospho-AKT in CD138+ MM cells; experiment: Phospho-AKT flow cytometry of patient bone marrow CD138+ MM cells; type: in vivo, human; details: patient 002 CD138+ cells before dosing, 10 μM ex vivo, 30 minutes
[14] = Prodrug cleavage and preclinical pharmacokinetics; type: in vitro ADME
[15] = tested on: p110β; details: cited from earlier work
[16] = tested on: p110γ; details: cited from earlier work
[17] = tested on: p110δ; details: cited from earlier work
[18] = Solubility
[19] = Pharmacokinetics in MM patients, Phase I study of SF1126; details: MM patients given SF1126 infusion, dose levels 90–570 mg/m^2
[20] = cited from earlier work

With `N=C(N)NCCC[C@H](NC(=O)CCC(=O)OC[N+]1(c2cc(=O)c3cccc(-c4ccccc4)c3o2)CCOCC1)C(=O)NCC(=O)N[C@@H](CC(=O)O)C(=O)N[C@@H](CO)C(=O)[O-]` [SF1126] the IC50 ([1]; read-out: IC50 (cytotoxicity, MTT), 48 hours, sigmoidal dose-response fit) was 11.7 µM, the “increase in cleaved caspase-3 over non-treated cells” value ([2]; 5 μM) was 1.4 fold and the “cells positive for cleaved caspase-3” value ([2]; 5 μM) was 8.3%. The “increase in cleaved caspase-3 over non-treated cells” value ([2]; 50 μM) was 1.9 fold, the “cells positive for cleaved caspase-3” value ([2]; 50 μM) was 11.4% and the “increase in caspase 3 cleavage” value ([3]; 5 μM) was 3 fold. For the same molecule, the “increase in caspase 3 cleavage” value ([3]; 50 μM) was 2.7 fold, the “mean tumor volume relative to controls (fold less)” value ([4]; 50 mg/kg s.c. 3 times weekly for 3 weeks, by 34 days) was “approximately eightfold” and the “untoward effects in mice” value ([4]; mouse, in vivo) was “No untoward effects”. The “PCNA-positive proliferating cells (labeling index)” value ([5]; controls 25%, n=8, p<0.02) was 7%, the CD31 microvessel density ([5]; n=8, p<0.007) was “striking decrease” and the expression of survivin [6] was “not affected”. The “phospho-p70 S6 kinase” value [6] was “decreased”, the “phosphorylation of AKT, MDM2, and ERK” value [6] was “significantly decreased” and the “HIF-1α accumulation under hypoxic conditions” value [7] was “blocked”. For the same molecule, the “HIF-1α expression under hypoxic conditions” value [8] was “abrogated”, the “clearance of SF1126” value [9] was “rapidly cleared post-infusion” and the “effect on disease progression” value [10] was “did not appear to modify disease progression”. For the same molecule, the IC50 ([11]; MM.1S, 48 hours, sigmoidal dose-response fit) was 8.89 µM.
With `O=c1cc(N2CCOCC2)oc2c(-c3ccccc3)cccc12` [LY294002] the IC50 ([1]; Homo sapiens, 48 h, read-out: IC50 (cytotoxicity, MTT)) was 9.04 µM, the IC50 [12] was 5.83 µM and the “endogenous downstream AKT phosphorylation, ex vivo treatment” value [13] was “did not suppress”. The “phospho-p70 S6 kinase” value [6] was “decreased”, the “phosphorylation of AKT, MDM2, and ERK” value [6] was “significantly decreased” and the plasma half-life [14] was “does not have a measurable plasma half-life”. The IC50 [15] was […], the IC50 [16] was […] and the IC50 [17] was […]. For the same molecule, the solubility [18] was “only soluble in 100% DMSO”, the IC50 ([11]; Homo sapiens, MM1.S, 48 h) was 7.17 µM and the “t1/2 of active SF1126 hydrolysis product” value [19] was 1.1 to 1.5 h.
For RADS [SF1326], the “rate of cleavage to SF1101” value [20] is given as “same rate as SF1126”.
